ChEMBL document CHEMBL1127326, “Antitumor agents. 148. Synthesis and biological evaluation of novel 4 beta-amino derivatives of etoposide with better pharmacological profiles” (1994)
“And” between values parts separate entries of the source, which are not always exact repeats. Identical values can stand only once.

What was measured:
[1] = tested on: KB; assay: Cytotoxicity against KB cells after a 3 day incubation; assay type: functional, Homo sapiens; conditions: Homo sapiens, KB, 72 h; read-out: ID50 (the source's name)
Outline: (§1)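 KB cells (parental ATCC line and resistant variants) exposed to drug at five concentrations […] for 3 days. ID50 is the concentration giving 50% reduction in cell number, derived from the degree of inhibition at the five concentrations.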

[2] = tested on: Tumor Cell line; assay: Drug concentration required to inhibit total cell growth; assay type: functional, Homo sapiens; conditions: read-out: Log TGI (converted)
Outline: (§2)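 NCI panel of 54 human tumor lines from eight cancer types, mostly seeded at 20 000 cells/well. Cells were preincubated 24 h without drug, then exposed to five 10-fold dilutions for 48 h, fixed and stained with sulforhodamine B, and read spectrophotometrically. Versus control, GI50 (50% growth inhibition), TGI (0% growth) and LC50 (−50% growth) were calculated; mean graph midpoints average all lines.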

[3] = tested on: Tumor Cell line; assay: Drug molar concentration required to inhibit 50% of human tumor cell growth; assay type: functional; conditions: Homo sapiens, Tumor Cell line; outline: as §2
[4] = target: DNA topoisomerase II (Homo sapiens) (UniProt P11388+Q02880); assay: 50% inhibition of human DNA topoisomerase II; assay type: protein assay
[5] = tested on: Nucleic Acid; assay: Percentage inhibition of cellular protein-DNA complex formation; assay type: functional; conditions: Homo sapiens
[6] = tested on: Tumor Cell line; assay: Drug concentration required to cause 50% cell death; assay type: functional, Homo sapiens; conditions: Homo sapiens, Tumor Cell line
Outline: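 NCI in vitro panel of 54 human tumor cell lines from eight cancer types, mostly seeded at 20 000 cells/well and preincubated 24 h without drug. Five 10-fold dilutions were then added for a further 48 h. Cells were fixed in situ and stained with sulforhodamine B, and bound dye was read spectrophotometrically. LC50 (−50% growth versus control) was taken from five-point dose-response curves and reported as the log10 mean-graph midpoint across lines.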

[7] = tested on: CAKI-1; assay: (§3) In vitro anti tumor activity against human tumor Renal cancer cell lines was determined; assay type: functional
Outline: (§4)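 NCI in vitro screen of 54 human tumour lines from eight cancer types. Cells seeded mostly at 20 000/well, preincubated 24 h without drug, then exposed to five 10-fold dilutions for 48 h. Cells fixed in situ, stained with sulforhodamine B, bound dye solubilised and read spectrophotometrically. GI50, TGI (0% growth) and LC50 (-50% growth) were taken from dose-response curves relative to control. Mean-graph midpoints averaged across all lines.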

[8] = tested on: 786-0; assay: as §3; assay type: functional; outline: as §4
[9] = tested on: ACHN; assay: as §3; assay type: functional; outline: as §4
[10] = tested on: UO-31; assay: as §3; assay type: functional; outline: as §4
[11] = tested on: RXF 393; assay: as §3; assay type: functional; outline: as §4
[12] = tested on: TK-10; assay: as §3; assay type: functional; outline: as §4
[13] = tested on: SN12C; assay: as §3; assay type: functional; outline: as §4
[14] = tested on: M14; assay: (§5) In vitro anti tumor activity against human melanoma cell lines was determined; assay type: functional; outline: as §4
[15] = tested on: SK-MEL-28; assay: as §5; assay type: functional; outline: as §4
[16] = tested on: M19-MEL; assay: as §5; assay type: functional; outline: as §4
[17] = tested on: UACC-62; assay: as §5; assay type: functional; outline: as §4
[18] = tested on: SK-MEL-2; assay: as §5; assay type: functional; outline: as §4
[19] = tested on: LOX IMVI; assay: as §5; assay type: functional; outline: as §4
[20] = tested on: Malme-3M; assay: as §5; assay type: functional; outline: as §4
[21] = tested on: UACC-257; assay: as §5; assay type: functional; outline: as §4
[22] = tested on: SK-MEL-5; assay: as §5; assay type: functional; outline: as §4
[23] = tested on: KB; assay: 50% reduction in the number of KB V20C resistant variant; assay type: functional, Homo sapiens; conditions: Homo sapiens, KB; read-out: ID50 (the source's name); outline: as §1
[24] = tested on: DMS-114; assay: (§6) In vitro anti tumor activity against human tumor small cell lung cancer cell lines was determined; assay type: functional; outline: as §4
[25] = tested on: DMS-273; assay: as §6; assay type: functional; outline: as §4
[26] = tested on: Panel (56 tumour cell lines); assay: In vitro anti tumor activity against human tumor cell lines was determined; assay type: functional; outline: as §4
[27] = tested on: MOLT-4; assay: (§7) In vitro anti tumor activity against human tumor leukemia cell lines was determined; assay type: functional; outline: as §4
[28] = tested on: SR; assay: as §7; assay type: functional; outline: as §4
[29] = tested on: K562; assay: as §7; assay type: functional; outline: as §4
[30] = tested on: HL-60; assay: as §7; assay type: functional; outline: as §4
[31] = tested on: CCRF-CEM; assay: as §7; assay type: functional; outline: as §4
[32] = tested on: RPMI-8226; assay: as §7; assay type: functional; outline: as §4
[33] = tested on: SW-620; assay: (§8) In vitro anti tumor activity against human colon tumor cell lines was determined; assay type: functional; outline: as §4
[34] = tested on: HCC 2998; assay: as §8; assay type: functional; outline: as §4
[35] = tested on: HCT-116; assay: as §8; assay type: functional; outline: as §4
[36] = tested on: KM-20L2; assay: as §8; assay type: functional; outline: as §4
[37] = tested on: DLD-1; assay: as §8; assay type: functional; outline: as §4
[38] = tested on: COLO 205; assay: as §8; assay type: functional; outline: as §4
[39] = tested on: HCT-15; assay: as §8; assay type: functional; outline: as §4
[40] = tested on: HT-29; assay: as §8; assay type: functional; outline: as §4
[41] = tested on: KM12; assay: as §8; assay type: functional; outline: as §4
[42] = tested on: NCI-H226; assay: (§9) In vitro anti tumor activity against human non-small cell lung cancer cell lines was determined; assay type: functional; outline: as §4
[43] = tested on: NCI-H460; assay: as §9; assay type: functional; outline: as §4
[44] = tested on: NCI-H522; assay: as §9; assay type: functional; outline: as §4
[45] = tested on: HOP-92; assay: as §9; assay type: functional; outline: as §4
[46] = tested on: A549; assay: as §9; assay type: functional; outline: as §4
[47] = tested on: LXFL 529; assay: as §9; assay type: functional; outline: as §4
[48] = tested on: EKVX; assay: as §9; assay type: functional; outline: as §4
[49] = tested on: NCI-H322M; assay: as §9; assay type: functional; outline: as §4
[50] = tested on: HOP-62; assay: as §9; assay type: functional; outline: as §4
[51] = tested on: KB; assay: 50% reduction in the number of KB ATCC cells; assay type: functional; conditions: Homo sapiens, read-out: ID50 (the source's name); outline: as §1
[52] = tested on: KB; assay: 50% reduction in the number of KB 7D (topoisomerase II, aMDR) resistant variant; assay type: functional, Homo sapiens; conditions: Homo sapiens, KB; read-out: ID50 (the source's name); outline: as §1
[53] = tested on: NCI-H23; assay: as §9; conditions: NCI-H23, read-out: Log GI50 (converted)
[54] = tested on: SNB-75; assay: (§10) In vitro anti tumor activity against human CNS cancer cell lines was determined; assay type: functional; outline: as §4
[55] = tested on: SNB-78; assay: as §10; assay type: functional; outline: as §4
[56] = tested on: SF-295; assay: as §10; assay type: functional; outline: as §4
[57] = tested on: XF498; assay: as §10; assay type: functional; outline: as §4
[58] = tested on: SF-268; assay: as §10; assay type: functional; outline: as §4
[59] = tested on: SF-539; assay: as §10; assay type: functional; outline: as §4
[60] = tested on: SNB-19; assay: as §10; assay type: functional; outline: as §4
[61] = tested on: U-251; assay: as §10; assay type: functional; outline: as §4
[62] = tested on: OVCAR-4; assay: (§11) In vitro anti tumor activity against human tumor Ovarian cancer cell lines was determined; assay type: functional; outline: as §4
[63] = tested on: OVCAR-8; assay: as §11; assay type: functional; outline: as §4
[64] = tested on: SK-OV-3; assay: as §11; assay type: functional; outline: as §4
[65] = tested on: IGROV-1; assay: as §11; assay type: functional; outline: as §4
[66] = tested on: OVCAR-3; assay: as §11; assay type: functional; outline: as §4

COc1cc([C@@H]2c3cc4c(cc3[C@@H](NCCN3CCOCC3)[C@H]3COC(=O)[C@H]23)OCO4)cc(OC)c1O
IC50 [1]: 4000 nM
TGI ([2]; Homo sapiens, Tumor Cell line): 10 µM
GI50 [3]: 2450 nM

COc1cc([C@@H]2c3cc4c(cc3[C@@H](Nc3ccc(C(=O)O)cc3)[C@H]3COC(=O)[C@H]23)OCO4)cc(OC)c1O [listing 1 of 2 here]
IC50 [1]: > 4000 nM
TGI [2]: 15.8 µM
GI50 [3]: 8510 nM

CCOC(=O)N1CCC(N[C@@H]2c3cc4c(cc3[C@@H](c3cc(OC)c(O)c(OC)c3)[C@H]3C(=O)OC[C@@H]32)OCO4)CC1
ID50 [4]: 25 µM

COc1cc([C@@H]2c3cc4c(cc3[C@@H](Nc3ccc(C(=O)O)cc3)[C@H]3COC(=O)[C@H]23)OCO4)cc(OC)c1O [listing 2 of 2 here]
ID50 [4]: > 100 µM
Complex formation [5]: > 6.9% and 1.9%

COc1cc([C@@H]2c3cc4c(cc3[C@@H](NCCN3CCCCC3)[C@H]3COC(=O)[C@H]23)OCO4)cc(OC)c1O
IC50 [1]: 1600 nM
TGI ([2]; Homo sapiens, Tumor Cell line): 3.72 µM
LC50 [6]: 36.3 µM
GI50 [3]: 427 nM

COc1cc([C@@H]2c3cc4c(cc3[C@@H](NC3CCN(Cc5ccccc5)CC3)[C@H]3COC(=O)[C@H]23)OCO4)cc(OC)c1O
GI50 [7]: 275 nM
GI50 [8]: 33.1 nM
GI50 [9]: 18.2 nM
GI50 [10]: 87.1 nM
GI50 [11]: 398 nM
GI50 [12]: 195 nM
GI50 [13]: 39.8 nM
GI50 [14]: 47.9 nM
GI50 [15]: 324 nM
GI50 [16]: 204 nM
GI50 [17]: 36.3 nM
GI50 [18]: 240 nM
GI50 [19]: 34.7 nM
GI50 [20]: 112 nM
GI50 [21]: 257 nM
GI50 [22]: 74.1 nM
IC50 [23]: 21.5 nM
GI50 [24]: 64.6 nM
GI50 [25]: 21.9 nM
GI50 [26]: 87.1 nM
IC50 [1]: 21 nM
TGI [2]: 0.525 µM
GI50 [27]: < 10 nM
GI50 [28]: 10 nM
GI50 [29]: 123 nM
GI50 [30]: 13.8 nM
GI50 [31]: 22.4 nM
GI50 [32]: 53.7 nM
GI50 [33]: 75.9 nM
GI50 [34]: 174 nM
GI50 [35]: 151 nM
GI50 [36]: 204 nM
GI50 [37]: 427 nM
GI50 [38]: 178 nM
GI50 [39]: 123 nM
GI50 [40]: 138 nM
GI50 [41]: 204 nM
GI50 [42]: 11 nM
GI50 [43]: < 10 nM
GI50 [44]: 83.2 nM
GI50 [45]: 25.7 nM
GI50 [46]: 13.8 nM
GI50 [47]: 437 nM
GI50 [48]: 776 nM
GI50 [49]: 1070 nM
GI50 [50]: 26.9 nM
IC50 [51]: 24 nM
IC50 [52]: 97.5 nM
GI50 [3]: 87.1 nM
GI50 [53]: 40.7 nM
GI50 [54]: 219 nM
GI50 [55]: 933 nM
GI50 [56]: 36.3 nM
GI50 [57]: 132 nM
GI50 [58]: 129 nM
GI50 [59]: 53.7 nM
GI50 [60]: 93.3 nM
GI50 [61]: 26.3 nM
GI50 [62]: 1120 nM
GI50 [63]: 97.7 nM
GI50 [64]: 53.7 nM
GI50 [65]: 38.9 nM
GI50 [66]: 302 nM
